# According to ChEMBL document CHEMBL1122621, “Antihypertensive activities of phenyl aminoethyl sulfides, a class of synthetic substrates for dopamine beta-hydroxylase” (J Med Chem, 1984):
# How the values were obtained:
# [1] = target: T1, Monoamine oxidase (Bos taurus, UniProt P56560+P21398); test: Compound was evaluated as substrate for monoamine oxidase (MAO) from bovine […] and the enzymatic kinetic constant was reported as Kcat; c = Compounds displayed no trace of substrate activity even at high enzyme concentrations; format: protein assay; details: cattle
# T1 sequence (P56560 whole entry): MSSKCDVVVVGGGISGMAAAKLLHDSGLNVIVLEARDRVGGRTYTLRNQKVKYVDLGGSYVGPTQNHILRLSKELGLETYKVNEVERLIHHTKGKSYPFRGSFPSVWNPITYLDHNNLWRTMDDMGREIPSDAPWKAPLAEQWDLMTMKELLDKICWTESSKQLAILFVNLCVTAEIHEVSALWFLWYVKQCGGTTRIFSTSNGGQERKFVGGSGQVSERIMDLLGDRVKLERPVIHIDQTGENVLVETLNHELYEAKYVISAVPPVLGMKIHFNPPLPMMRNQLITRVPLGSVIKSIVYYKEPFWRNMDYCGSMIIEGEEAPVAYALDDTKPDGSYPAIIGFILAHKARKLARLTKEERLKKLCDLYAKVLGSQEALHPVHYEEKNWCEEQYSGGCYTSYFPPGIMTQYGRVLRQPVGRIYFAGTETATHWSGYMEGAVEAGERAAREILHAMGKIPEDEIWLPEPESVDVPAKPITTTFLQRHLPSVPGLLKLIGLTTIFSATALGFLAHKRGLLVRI
# T1 sequence (P21398 whole entry): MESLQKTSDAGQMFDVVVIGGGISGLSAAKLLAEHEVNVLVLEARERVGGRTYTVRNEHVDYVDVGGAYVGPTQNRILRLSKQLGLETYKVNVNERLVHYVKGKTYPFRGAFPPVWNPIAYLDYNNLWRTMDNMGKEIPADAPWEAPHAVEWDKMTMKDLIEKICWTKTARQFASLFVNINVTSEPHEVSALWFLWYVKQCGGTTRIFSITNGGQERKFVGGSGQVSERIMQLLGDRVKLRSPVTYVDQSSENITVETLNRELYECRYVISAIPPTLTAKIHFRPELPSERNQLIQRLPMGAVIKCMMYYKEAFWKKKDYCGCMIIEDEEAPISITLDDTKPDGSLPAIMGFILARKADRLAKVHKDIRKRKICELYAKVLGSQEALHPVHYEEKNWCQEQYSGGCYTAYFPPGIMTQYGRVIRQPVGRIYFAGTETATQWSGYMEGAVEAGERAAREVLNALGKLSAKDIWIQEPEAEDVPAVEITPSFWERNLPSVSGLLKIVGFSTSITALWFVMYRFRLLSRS
# Summary of the method: (§1)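 Bovine MAO, a mixed A/B isozyme preparation, commercial. Oxygen monitor assay in 0.1 M potassium phosphate pH 7.2, air-saturated, 37 °C. kcat and Km from computer fit to hyperbolic Michaelis-Menten equation. kcat based on total protein, assuming MW 290 000.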
# [2] = Ratio of the kinetic parameter Kcat to the Km on substrate dopamine monoamine oxidase; c = Compounds displayed no trace of substrate activity even at high enzyme concentrations
# [3] = target: T2, Dopamine beta-hydroxylase (Bos taurus) (UniProt P15101); test: Compound was evaluated as substrate for Dopamine beta hydroxylase (DBH) from bovine adrenals and the enzymatic kinetic constant was reported as Kcat
# T2 sequence (whole entry): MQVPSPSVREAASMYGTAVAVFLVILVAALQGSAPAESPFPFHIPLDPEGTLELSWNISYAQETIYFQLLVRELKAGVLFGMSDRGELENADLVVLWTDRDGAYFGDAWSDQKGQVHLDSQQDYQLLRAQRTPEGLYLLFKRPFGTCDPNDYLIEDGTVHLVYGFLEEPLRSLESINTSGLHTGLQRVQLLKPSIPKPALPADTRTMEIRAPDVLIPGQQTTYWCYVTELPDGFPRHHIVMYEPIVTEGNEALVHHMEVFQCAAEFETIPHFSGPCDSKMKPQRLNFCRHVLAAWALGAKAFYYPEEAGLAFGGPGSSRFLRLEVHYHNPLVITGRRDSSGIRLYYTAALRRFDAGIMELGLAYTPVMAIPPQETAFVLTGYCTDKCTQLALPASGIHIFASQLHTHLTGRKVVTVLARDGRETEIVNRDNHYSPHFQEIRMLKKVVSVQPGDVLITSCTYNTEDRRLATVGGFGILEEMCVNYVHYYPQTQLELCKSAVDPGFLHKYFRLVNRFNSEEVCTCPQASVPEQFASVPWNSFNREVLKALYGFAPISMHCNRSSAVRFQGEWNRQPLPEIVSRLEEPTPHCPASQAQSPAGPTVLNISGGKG
# [4] = Ratio of the kinetic parameter Kcat to the Km on substrate […] from bovine adrenals; format: tissue-based; details: Adrenal gland
# [5] = target: T1, Monoamine oxidase; test: Compound was evaluated as substrate for monoamine oxidase (MAO) from bovine […] and the enzymatic kinetic constant was reported as Km; c = Compounds displayed no trace of substrate activity even at high enzyme concentrations; format: protein assay; details: cattle; summary of the method: as §1
# [6] = target: T1, Monoamine oxidase; test: Compound was evaluated as substrate for monoamine oxidase (MAO) from bovine […] and the enzymatic kinetic constant was reported as Kcat; format: protein assay; details: cattle; summary of the method: as §1
# [7] = target: T3, monoamine oxidase (MAO) (Bos taurus, UniProt P21398+P56560); test: Compound was evaluated as substrate for monoamine oxidase (MAO) from bovine […] and the enzymatic kinetic constant was reported as Km; format: protein assay; details: cattle; summary of the method: as §1
# T3 sequence (P56560 whole entry): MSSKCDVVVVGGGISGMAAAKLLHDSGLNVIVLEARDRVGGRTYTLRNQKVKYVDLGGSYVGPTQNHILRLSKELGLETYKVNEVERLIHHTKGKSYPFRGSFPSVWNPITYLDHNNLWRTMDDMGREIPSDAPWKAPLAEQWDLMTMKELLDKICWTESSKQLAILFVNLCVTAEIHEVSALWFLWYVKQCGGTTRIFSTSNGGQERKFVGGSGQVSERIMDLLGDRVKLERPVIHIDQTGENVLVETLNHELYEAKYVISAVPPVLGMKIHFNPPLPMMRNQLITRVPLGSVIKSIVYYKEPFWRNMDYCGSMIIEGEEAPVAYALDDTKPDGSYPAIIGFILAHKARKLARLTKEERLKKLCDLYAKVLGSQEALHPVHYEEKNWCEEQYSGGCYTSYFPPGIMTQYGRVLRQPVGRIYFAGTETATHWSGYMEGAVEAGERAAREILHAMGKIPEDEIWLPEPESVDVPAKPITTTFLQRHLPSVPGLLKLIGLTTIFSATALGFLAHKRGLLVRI
# T3 sequence (P21398 whole entry): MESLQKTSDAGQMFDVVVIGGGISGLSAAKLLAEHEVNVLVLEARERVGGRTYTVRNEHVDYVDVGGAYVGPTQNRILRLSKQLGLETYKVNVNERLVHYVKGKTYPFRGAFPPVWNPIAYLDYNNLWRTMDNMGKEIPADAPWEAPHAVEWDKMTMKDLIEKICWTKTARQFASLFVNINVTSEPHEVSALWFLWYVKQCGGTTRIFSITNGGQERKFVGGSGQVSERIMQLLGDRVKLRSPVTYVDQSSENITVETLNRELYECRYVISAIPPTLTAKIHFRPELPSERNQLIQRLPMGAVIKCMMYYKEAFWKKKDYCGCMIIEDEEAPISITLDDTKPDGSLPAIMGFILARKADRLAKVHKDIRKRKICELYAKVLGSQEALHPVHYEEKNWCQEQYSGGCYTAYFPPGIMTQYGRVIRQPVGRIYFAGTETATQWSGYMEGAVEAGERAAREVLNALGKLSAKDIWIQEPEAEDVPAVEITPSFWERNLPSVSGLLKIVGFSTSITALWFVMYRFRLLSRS
# [8] = Ratio of the kinetic parameter Kcat to the Km on substrate dopamine monoamine oxidase
# [9] = substrate: NCCc1ccccc1; test: (§2) Compound was evaluated as substrate for Dopamine beta hydroxylase (DBH) from bovine adrenals and the enzymatic kinetic constant was reported as Km; format: tissue-based; details: Adrenal gland
# [10] = substrate: NCCc1ccc(O)cc1; test: as §2; format: tissue-based; details: Adrenal gland
# [11] = substrate: NCCSc1ccc(O)cc1; test: as §2; format: tissue-based; details: Adrenal gland
# [12] = substrate: NCCCc1ccccc1; test: as §2; format: tissue-based; details: Adrenal gland
# [13] = substrate: CC(N)CSc1ccc(O)cc1; test: as §2; format: tissue-based; details: Adrenal gland
# [14] = substrate: NCCSc1ccccc1; test: as §2; format: tissue-based; details: Adrenal gland
# [15] = substrate: CC(N)CSc1ccccc1; test: as §2; format: tissue-based; details: Adrenal gland
Molecule,k cat [3] [s⁻¹],Ratio [4] [M⁻¹ s⁻¹],k cat [6] [s⁻¹],Km [7] [µM],Ratio [8] [M⁻¹ s⁻¹],also measured
CC(N)CSc1ccc(O)cc1 (racemic),44,6700,–,–,–,k cat [1]: No activity; Ratio [2]: No activity; Km [5]: No activity
CC(N)CSc1ccccc1 (racemic),20,1000,–,–,–,k cat [1]: No activity; Ratio [2]: No activity; Km [5]: No activity
NCCSc1ccccc1,39,2300,0.43,55,7300,–
NCCc1ccccc1 [PHENETHYLAMINE],65,9300,0.23,2200,100,–
NCCCc1ccccc1,12,590,0.17,290,580,–
NCCc1ccc(O)cc1,85,42000,–,–,–,–
NCCSc1ccc(O)cc1,36,8300,0.22,49,4500,–
"Dopamine beta-hydroxylase (Bos taurus), P15101 (protein) MQVPSPSVREAASMYGTAVAVFLVILVAALQGSAPAESPFPFHIPLDPEGTLELSWNISYAQETIYFQLLVRELKAGVLFGMSDRGELENADLVVLWTDRDGAYFGDAWSDQKGQVHLDSQQDYQLLRAQRTPEGLYLLFKRPFGTCDPNDYLIEDGTVHLVYGFLEEPLRSLESINTSGLHTGLQRVQLLKPSIPKPALPADTRTMEIRAPDVLIPGQQTTYWCYVTELPDGFPRHHIVMYEPIVTEGNEALVHHMEVFQCAAEFETIPHFSGPCDSKMKPQRLNFCRHVLAAWALGAKAFYYPEEAGLAFGGPGSSRFLRLEVHYHNPLVITGRRDSSGIRLYYTAALRRFDAGIMELGLAYTPVMAIPPQETAFVLTGYCTDKCTQLALPASGIHIFASQLHTHLTGRKVVTVLARDGRETEIVNRDNHYSPHFQEIRMLKKVVSVQPGDVLITSCTYNTEDRRLATVGGFGILEEMCVNYVHYYPQTQLELCKSAVDPGFLHKYFRLVNRFNSEEVCTCPQASVPEQFASVPWNSFNREVLKALYGFAPISMHCNRSSAVRFQGEWNRQPLPEIVSRLEEPTPHCPASQAQSPAGPTVLNISGGKG",–,–,–,–,–,Km [9]: 7 mM; Km [10]: 2000 µM; Km [11]: 4.4 mM; Km [12]: 20.4 mM; Km [13]: 6.5 mM; Km [14]: 17.2 mM; Km [15]: 19.1 mM
